Experimental data published in ChEMBL document CHEMBL1121970, “Potential radiosensitizing agents. 5. 2-Substituted benzimidazole derivatives” (1982).

Legend:
[1] = test system: CHO; test: Radiosensitizing activity against chinese hamster cells was determined in the presence of the sensitizer under nitrogen at a concentration of 1.0 mM; assay type: functional, Cricetulus griseus
In short: (§1)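 V-79 Chinese hamster monolayers (exponentially growing, MEM with 15% fetal calf serum), about 200 cells per dish. Made hypoxic by purging sealed containers with 95% N2/5% CO2 for 1 h. Drug at maximum nontoxic concentration (1 mM or less) for 2 h at 37 °C. Cobalt-60 irradiation, 1400 rad, at room temperature. Medium replaced, colonies counted after 6 days; % survival.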

[2] = test system: V79; test: Inhibitory activity against hypoxic Chinese hamster cells(V-79) in culture by colony formation assay; assay type: functional; conditions: Cricetulus griseus, read-out: ED50 (the source's name)
[3] = Sensitizer enhancement ratio was determined by dividing the Do value obtained from the control radiation survival curve by the Do value obtained from the radiation survival curve; assay type: functional
[4] = Sensitizer enhancement ratio(SER) was determined; assay type: functional
[5] = test system: CHO; test: Radiosensitizing activity against chinese hamster cells was determined in the presence of the sensitizer under nitrogen at a concentration of 0.010 mM; assay type: functional, Cricetulus griseus; in short: as §1

SMILES	Survivals [1] [%]	EC50 [2] [µM]	SER [3]	SER [4]	Survivals [5] [%]
COCC(O)Cn1c(C(N)=O)nc2ccccc21 (stereo unspecified)	21	> 5000	1.1	–	–
COCC(O)Cn1c(C(F)(F)F)nc2ccccc21 (stereo unspecified)	22	> 5000	1.1	–	–
COCC(O)Cn1c(C#N)nc2ccccc21 (stereo unspecified)	23	1200	1	–	–
COCC(O)Cn1c(C(F)(F)F)nc2cc([N+](=O)[O-])ccc21 (stereo unspecified)	13.8	> 5000	1.4	–	–
COCC(O)Cn1c(C(C)=O)nc2ccccc21 (stereo unspecified)	23	> 5000	1	–	–
COCC(O)Cn1c(C(F)(F)F)nc2ccc([N+](=O)[O-])cc21 (stereo unspecified)	17.6	3000	1.2	–	–
CCOC(=O)Cn1c([N+](=O)[O-])nc2cc([N+](=O)[O-])ccc21	26.7	16	–	1	–
CCOC(=O)Cn1c([N+](=O)[O-])nc2ccccc21	2.7	300	2.3	–	–
COCC(O)Cn1c(C(C)=O)nc2cc([N+](=O)[O-])ccc21 (stereo unspecified)	11.3	> 5000	1.2	–	–
CCOC(=O)Cn1c([N+](=O)[O-])nc2ccc([N+](=O)[O-])cc21	–	6	–	1	22.9
COCC(O)Cn1c([N+](=O)[O-])nc2ccccc21 (stereo unspecified)	9.4	4800	2	–	–
COCC(O)Cn1c(S(C)(=O)=O)nc2ccccc21 (stereo unspecified)	25.8	3200	1	–	–
